Series [1] is described as follows: Inhibition of Perforin-1 in sheep red blood cells incubated for 30 mins. The format is cell-based, Ovis aries. The following applies: rbc. The procedure, abridged:
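Recombinant mouse perforin-mediated lysis of sheep red blood cells, read as turbidity change by absorbance at 650 nm. Compounds first tested at a single 20 μM point, then at 100, 20, 4, 0.8 and 0.16 μM to give IC₅₀. Hits were rechecked with 0.1% BSA.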

Series [2] deals with T1, Perforin-1 (Homo sapiens) (UniProt P14222).
T1 sequence (whole entry): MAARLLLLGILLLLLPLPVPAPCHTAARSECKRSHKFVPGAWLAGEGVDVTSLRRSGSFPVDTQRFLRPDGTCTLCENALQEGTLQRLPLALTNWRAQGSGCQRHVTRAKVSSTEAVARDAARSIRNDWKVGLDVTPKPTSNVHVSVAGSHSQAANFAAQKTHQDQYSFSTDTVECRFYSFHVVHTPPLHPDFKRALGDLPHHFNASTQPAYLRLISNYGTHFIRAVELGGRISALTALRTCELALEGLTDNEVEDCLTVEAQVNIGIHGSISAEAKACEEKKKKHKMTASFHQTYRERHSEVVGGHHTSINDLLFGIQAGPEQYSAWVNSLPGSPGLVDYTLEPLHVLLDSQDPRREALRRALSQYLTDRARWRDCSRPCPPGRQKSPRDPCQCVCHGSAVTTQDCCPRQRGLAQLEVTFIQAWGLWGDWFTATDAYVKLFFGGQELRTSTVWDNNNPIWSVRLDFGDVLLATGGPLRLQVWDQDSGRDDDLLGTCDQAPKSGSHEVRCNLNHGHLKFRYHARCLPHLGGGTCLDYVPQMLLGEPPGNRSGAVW
Put plainly: Inhibition of Perforin-1 in human Jurkat cells at 20 uM incubated for 4 hrs relative to control. The format is cell-based.

Series [3] can be described thus: Mutagenicity in Salmonella typhimurium TA100 by AMES test. The format is toxicity, Salmonella enterica subsp. enterica serovar Typhimurium.
Series [4] in a line: Antiproliferative activity against human KHYG-1 at 20 uM incubated for 20 mins. The format is functional.
Series [5] is described as follows: Reversal of Perforin-1 dependent NK-cell mediated graft rejection in human KHYG-1 cells assessed as reduction in perforin-1 activity at 90 mg/kg for 24 days relative to control. The format is functional. Also on record: scale not given: the % may be the effect or the level left. The following applies: time 24 day.
The subject of series [6] is Brain. Put plainly: Anti-neuroinflammation in LPS-induced mouse brain assessed as reduction in prostaglandin E2 production at 250 microg/kg administered for 3 days. The format is functional. Also on record: scale not given: the % may be the effect or the level left. The following applies: dose 250 µg/kg; time 3 day.
For the next series, the target named is Acetylcholinesterase (Homo sapiens, UniProt P22303). Put plainly: Inhibition of AChE (unknown origin).
In series [7] the test system is Brain. Nature of the series: Anti-neuroinflammation in LPS-induced mouse brain assessed as reduction in caspase-3/7 production at 250 microg/kg administered for 3 days. The format is functional. Also on record: scale not given: the % may be the effect or the level left. The settings on record: dose 250 µg/kg; time 3 day.
Series [8] addresses Beta-secretase 1 (Homo sapiens) (UniProt P56817). Nature of the series: Inhibition of BACE1 (unknown origin) at 1 uM relative to control.
Series [9] deals with T1, Perforin-1 (Homo sapiens). Put plainly: Inhibition of Perforin-1 in human Natural killer cells at 20 uM incubated after 24 hrs relative to control. The following applies: Natural killer cell, time 4.0 hrs, in the assay text read “after 4 hrs” for “after 24 hrs”. It counts as cell-based. The procedure, abridged: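 Human KHYG1 NK cells plus medium coincubated with inhibitor at 20 μM final, or 5 μM in one case. ⁵¹Cr-labelled K562 leukaemia targets added; lysis measured by ⁵¹Cr release after 4 h. Effector NK cell viability measured 24 h later.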

Series [10] in a line: Stability in mouse plasma incubated for 24 hrs by HPLC analysis. The format is ADME, cell-free. The following applies: read-out: Stability. The procedure, abridged:
(§1)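 Compound incubated in human or mouse plasma at 37 °C for 24 h; parent remaining quantified by HPLC.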

Series [11] in a line: Cytotoxicity against human Natural killer cells at 20 uM. The settings on record: natural killer cell.
Series [12] can be described thus: Cytotoxicity against human Natural killer cells assessed as reduction in cell viability at 20 uM.
A short description of series [13]: Stability in human plasma incubated for 24 hrs by HPLC analysis. The format is ADME, cell-free. The settings on record: read-out: Stability. The procedure, abridged:
as §1

The target of series [14] is T2, Perforin-1 (Mus musculus) (UniProt P10820).
T2 sequence (whole entry): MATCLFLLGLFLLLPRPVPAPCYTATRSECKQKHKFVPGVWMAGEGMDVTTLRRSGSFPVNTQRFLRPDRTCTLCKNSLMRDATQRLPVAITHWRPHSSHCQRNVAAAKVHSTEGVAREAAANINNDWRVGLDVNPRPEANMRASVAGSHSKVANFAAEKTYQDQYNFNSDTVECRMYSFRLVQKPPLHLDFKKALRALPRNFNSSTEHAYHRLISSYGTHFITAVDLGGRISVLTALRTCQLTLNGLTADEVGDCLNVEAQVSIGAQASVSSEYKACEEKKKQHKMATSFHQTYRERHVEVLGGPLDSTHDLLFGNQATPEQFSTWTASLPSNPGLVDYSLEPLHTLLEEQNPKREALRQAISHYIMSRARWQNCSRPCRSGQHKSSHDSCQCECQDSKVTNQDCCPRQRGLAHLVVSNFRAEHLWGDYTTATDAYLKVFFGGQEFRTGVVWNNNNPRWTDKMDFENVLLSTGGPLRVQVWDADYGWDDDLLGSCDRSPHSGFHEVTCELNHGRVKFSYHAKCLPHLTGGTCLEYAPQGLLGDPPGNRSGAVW
Put plainly: Inhibition of mouse Perforin-1 in Natural killer cell at 20 uM relative to control.

Series [15] is described as follows: Toxicity in C57BL/6 mouse assessed as effect on aspartate transaminase level at 100 mg/kg, po measured for 2 days. The format is organism-based. The settings on record: in vivo, 48 h, time 2 day.
Series [16] in a line: Toxicity in C57BL/6 mouse assessed as animal survival at 100 mg/kg, po measured for 2 days. The following applies: in vivo, time 2 day, read-out: Activity. It counts as organism-based.
Series [17] concerns the target T1, Perforin-1 (Homo sapiens). Put plainly: Inhibition of Perforin-1 in human KHYG-1 cells assessed as unbound concentration. It counts as cell-based. In a few lines: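 KHYG1 NK cell killing of ⁵¹Cr-labelled K562 targets; IC₉₀ determined. Compound binding to proteins in the assay medium was measured and used to estimate the unbound IC₉₀.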
The nature of series [18]: Plasma protein binding in mouse. The format is ADME, cell-free. The following applies: read-out: PPB (converted).
Series [19] can be described thus: Elimination half life in mouse plasma at 10 to 160 mg/kg, po measured for 24 hrs. It counts as ADME, organism-based. The following applies: dose 10-160 mg/kg, read-out: beta t1/2 (converted).

From ChEMBL document CHEMBL5150022, “Small Molecule Inhibitors of Lymphocyte Perforin as Focused Immunosuppressants for Infection and Autoimmunity” (J Med Chem, 2022) come the findings set out here.

Values joined by “and” are separate entries in the source; they are usually repeats but may differ in a detail not shown here. Equal entries are not always repeated.

Chain of Beta-secretase 1 (Homo sapiens) (P56817 whole entry): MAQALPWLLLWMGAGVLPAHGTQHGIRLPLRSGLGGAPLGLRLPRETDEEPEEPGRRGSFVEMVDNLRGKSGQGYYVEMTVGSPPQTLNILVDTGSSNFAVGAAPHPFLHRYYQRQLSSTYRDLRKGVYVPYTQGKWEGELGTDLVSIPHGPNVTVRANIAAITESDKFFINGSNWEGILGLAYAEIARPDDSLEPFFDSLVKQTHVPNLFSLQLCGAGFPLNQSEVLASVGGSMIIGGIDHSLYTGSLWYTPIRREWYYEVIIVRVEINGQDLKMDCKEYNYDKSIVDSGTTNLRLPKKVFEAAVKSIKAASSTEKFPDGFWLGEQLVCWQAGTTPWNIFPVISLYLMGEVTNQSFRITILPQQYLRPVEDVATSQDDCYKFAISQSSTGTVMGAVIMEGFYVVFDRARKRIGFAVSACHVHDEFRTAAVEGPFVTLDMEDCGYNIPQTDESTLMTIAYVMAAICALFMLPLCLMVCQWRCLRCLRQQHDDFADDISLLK
Chain of Acetylcholinesterase (P22303 whole entry): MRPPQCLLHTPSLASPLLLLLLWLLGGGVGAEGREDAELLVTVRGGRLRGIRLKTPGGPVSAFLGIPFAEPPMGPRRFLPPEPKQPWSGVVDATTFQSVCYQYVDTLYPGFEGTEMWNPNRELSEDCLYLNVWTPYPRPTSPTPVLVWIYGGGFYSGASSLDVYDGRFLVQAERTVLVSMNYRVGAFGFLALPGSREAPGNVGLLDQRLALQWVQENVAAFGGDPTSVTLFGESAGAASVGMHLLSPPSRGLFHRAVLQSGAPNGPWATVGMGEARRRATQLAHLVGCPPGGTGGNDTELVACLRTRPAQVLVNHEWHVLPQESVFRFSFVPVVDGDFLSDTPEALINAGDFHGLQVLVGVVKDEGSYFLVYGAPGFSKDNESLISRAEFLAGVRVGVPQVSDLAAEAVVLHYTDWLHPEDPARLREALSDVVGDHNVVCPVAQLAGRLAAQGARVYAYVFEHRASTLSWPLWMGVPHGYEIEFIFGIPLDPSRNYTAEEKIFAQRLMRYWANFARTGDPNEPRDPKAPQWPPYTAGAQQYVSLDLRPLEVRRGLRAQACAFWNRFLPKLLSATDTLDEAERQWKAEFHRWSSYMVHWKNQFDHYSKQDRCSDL

Broadly, the IC50 is the point on the concentration scale where inhibition reaches its midpoint. As usually defined, the inhibition is the percentage by which the read-out fell short of the control. For `O=C1NC(=S)N/C1=C/c1ccc(-c2ccc3c(c2)COC3=O)o1`, the half-maximal inhibitory concentration (IC50) in series [1] is 7.2 µM. The inhibition in series [2] is 99%.
Regarding `Cc1cc2c(c(=S)[nH]1)C(=O)O/C2=C\c1ccc(C)o1`, the figures for the IC50 in series [1] and in [3] were 9.7 µM and 3.4 µM, respectively. In series [2], this compound had an inhibition of 100%.
As for `CNC(=O)c1ccc(-c2c(C#N)c(N)n3c(nc4ccccc43)c2C#N)cc1`, the 50% inhibitory concentration (IC50) in [1] was 1.04 µM. In series [2], the inhibition amounted to 91%. The compound further showed an Activity in series [4] of 84%.
As to `COc1ncc(-c2ccc(-c3cnc4c(c3)CN(C)C4=O)s2)cc1NS(=O)(=O)c1ccc(F)cc1F`, the Activity in series [5] is 66%.
Consider `O=C1OCc2cc(-c3ccc(-c4ccc(CO)cc4)s3)ccc21`, for which the Activity with Brain [6] worked out at 55%; with Brain [7], 63%. Also, the IC50 against Acetylcholinesterase turned out to be 8 µM. The inhibition in series [8] was determined as 72%.
In turn, `Cc1cc2c(c(=S)[nH]1)C(=O)O/C2=C\c1cc2ccccc2s1` had an IC50 in series [1] of 0.97 µM. Further, the inhibition in series [2] turned out to be 63%. This compound displayed an Activity in [4] of 89%.
As to `NC(=O)c1ccc(-c2ccc(-c3ccc4c(c3)COC4=O)s2)cc1`, the inhibition in series [9] amounted to 63%; in series [2], 52%. The midpoint of inhibition in [1], the IC50, lay at 13.2 µM. Moreover, the figures for the remaining at 24 h in [10] and in series [13] were 75% and 46%, respectively. Besides, the Activity in series [11] is 38% and 63%; in series [4], 70%; in [12], 90%.
Turning to `NC(=O)c1ccc(-c2ccc(-c3ccc4c(c3)COC4=O)s2)cn1`, the Activity in series [11] was found to be 80%; in [12] it was 82%.
Take `O=C1NC(=S)N/C1=C/c1ccc(-c2ccc3c(c2)CCNC3=O)s1`: in series [1], the half-inhibitory concentration (IC50) amounted to 14.7 µM. Also, the results for the inhibition in series [14] and in series [2] were 60% and 98%, respectively.
Broadly, the IC90 is the concentration at which the effect reaches the 90% level. Take `CN1Cc2cc(-c3ccc(-c4cncc(NS(=O)(=O)c5ccccc5[N+](=O)[O-])c4)s3)ccc2C1=O`: in series [15], the Activity came out at 60%. Besides, the survival at 48 h in series [16] amounted to 100%. The concentration for an effect of 90% (IC90) in series [17] stood at 0.77 µM. For the same compound, the fraction unbound in series [18] is 0.002. Also, in series [19], the half-life is 2.4 h.
